Laboratory results from ChEMBL document CHEMBL1961794, “Regulation of circadian behaviour and metabolism by synthetic REV-ERB agonists” (Nature, 2012).
Active and inactive are the calls of the source. The rule behind the calls is not given here.

Tests used:
[1] = Plasma concentration after 8 hours at 10mg/kg ip dose (10mg/ml suspension in 10%DMSO/10%Tween80); assay type: ADME, organism-based; details: mouse, read-out: Conc_plasma
In short: (§1)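 Mice received a single 10 mg/kg i.p. dose as a 10 mg/ml suspension in DMSO/Tween80/water (10/10/80). Plasma was sampled at 1, 2, 4 and 8 h post-injection and drug concentration reported in μM. Mean ± s.e.m., n=3.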

[2] = molecular target: Thyroid hormone receptor alpha (Homo sapiens) (UniProt P10827); assay: Effect on THRA(NR1A1) dependent reporter activity in HEK293 cells at 20 uM; assay type: cell-based
In short: (§2)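 Cotransfection assay in HEK293 cells with Gal4 DNA-binding domain–nuclear receptor fusions, covering a panel of all 48 human nuclear receptors. Compounds were tested at 20 μM, with reporter luciferase as the read-out. Mean ± s.e.m., n=3.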

[3] = molecular target: Nuclear receptor subfamily 2 group F member 6 (Homo sapiens) (UniProt P10588); assay: Effect on EAR2(NR2F6) dependent reporter activity in HEK293 cells at 20 uM; assay type: cell-based
In short: (§3)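 Specificity panel covering all 48 human nuclear receptors. HEK293 cells cotransfected with Gal4 DNA-binding domain–nuclear receptor fusions and a luciferase reporter. Compound tested at a single 20 μM concentration. Mean ± s.e.m., n=3.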

[4] = molecular target: Vitamin D3 receptor (Homo sapiens) (UniProt P11473); assay: Effect on VDR(NR1I1) dependent reporter activity in HEK293 cells at 20 uM; assay type: cell-based; in short: as §2
[5] = Plasma concentration after 2 hours at 100mg/kg ip dose (10mg/ml solution in 15% Cremophor); assay type: ADME, organism-based; details: mouse, read-out: Conc_plasma
In short: (§4)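 Single 100 mg/kg i.p. dose given to mice as a 10 mg/ml solution in 15% Cremophor. Plasma drug concentration (μM) was measured at 2 and 8 h post-injection. Mean ± s.e.m., n=3.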

[6] = molecular target: Nuclear receptor subfamily 2 group C member 2 (Homo sapiens) (UniProt P49116); assay: Effect on TR4(NR2C2) dependent reporter activity in HEK293 cells at 20 uM; assay type: cell-based; in short: as §2
[7] = molecular target: Peroxisome proliferator-activated receptor delta (Homo sapiens) (UniProt Q03181); assay: Effect on PPARD(NR1C2) dependent reporter activity in HEK293 cells at 20 uM; assay type: cell-based; in short: as §3
[8] = Plasma concentration after 8 hours at 100mg/kg ip dose (10mg/ml solution in 15% Cremophor); assay type: ADME, organism-based; details: mouse, read-out: Conc_plasma; in short: as §4
[9] = molecular target: Retinoic acid receptor RXR-gamma (Homo sapiens) (UniProt P48443); assay: Effect on RXRG(NR2B3) dependent reporter activity in HEK293 cells at 20 uM; assay type: cell-based; in short: as §3
[10] = molecular target: Nuclear receptor ROR-gamma (Homo sapiens) (UniProt P51449); assay: Effect on RORG(NR1F3) dependent reporter activity in HEK293 cells at 20 uM; assay type: cell-based; in short: as §3
[11] = molecular target: Nuclear receptor ROR-beta (Homo sapiens) (UniProt Q92753); assay: Effect on RORB(NR1F2) dependent reporter activity in HEK293 cells at 20 uM
[12] = molecular target: Hepatocyte nuclear factor 4-alpha (Homo sapiens) (UniProt P41235); assay: Effect on HNF4A(NR2A1) dependent reporter activity in HEK293 cells at 20 uM; assay type: cell-based; in short: as §3
[13] = tested on: Mus musculus; assay: Decreased expression of REV-ERB responsive gene Cyp7a1 in mouse liver after 6 days at 100 mg/kg; assay type: functional, organism-based; set-up: dose 100 mg/kg
[14] = molecular target: Estrogen receptor beta (Homo sapiens) (UniProt Q92731); assay: Effect on ESR2(NR3A2) dependent reporter activity in HEK293 cells at 20 uM; assay type: cell-based; in short: as §3
[15] = molecular target: Steroid hormone receptor ERR2 (Homo sapiens) (UniProt O95718); assay: Effect on ERR2(NR3B2) dependent reporter activity in HEK293 cells at 20 uM; assay type: cell-based; in short: as §3
[16] = molecular target: Peroxisome proliferator-activated receptor alpha (Homo sapiens) (UniProt Q07869); assay: Effect on PPARA(NR1C1) dependent reporter activity in HEK293 cells at 20 uM; assay type: cell-based; in short: as §3
[17] = molecular target: Nuclear receptor subfamily 1 group I member 3 (Homo sapiens, UniProt Q14994); assay: Effect on CAR(NR1I3) dependent reporter activity in HEK293 cells at 20 uM; assay type: cell-based; details: hek293, 20 µM; in short: as §3
[18] = molecular target: Oxysterols receptor LXR-alpha (Homo sapiens) (UniProt Q13133); assay: Effect on LXRA(NR1H3) dependent reporter activity in HEK293 cells at 20 uM; assay type: cell-based; in short: as §3
[19] = molecular target: Nuclear receptor subfamily 2 group E member 1 (Homo sapiens) (UniProt Q9Y466); assay: Effect on TLX(NR2E1) dependent reporter activity in HEK293 cells at 20 uM; assay type: cell-based; in short: as §2
[20] = molecular target: COUP transcription factor 1 (Homo sapiens) (UniProt P10589); assay: Effect on TFCOUP1(NR2F1) dependent reporter activity in HEK293 cells at 20 uM; assay type: cell-based; in short: as §2
[21] = Plasma concentration after 1 hour at 10mg/kg ip dose (10mg/ml suspension in 10%DMSO/10%Tween80); assay type: ADME, organism-based; details: mouse, read-out: Conc_plasma; in short: as §1
[22] = molecular target: Nuclear receptor subfamily 4immunitygroup A member 1 (Homo sapiens) (UniProt P22736); assay: Effect on GFRP1(NR4A1) dependent reporter activity in HEK293 cells at 20 uM; assay type: cell-based; in short: as §3
[23] = molecular target: Estrogen-related receptor gamma (Homo sapiens) (UniProt P62508); assay: Effect on ERR3(NR3B3) dependent reporter activity in HEK293 cells at 20 uM; assay type: cell-based; in short: as §3
[24] = molecular target: Nuclear receptor subfamily 5 group A member 2 (Homo sapiens) (UniProt O00482); assay: Effect on CPF(NR5A2) dependent reporter activity in HEK293 cells at 20 uM; assay type: cell-based; in short: as §3
[25] = molecular target: COUP transcription factor 2 (Homo sapiens) (UniProt P24468); assay: Effect on TFCOUP2(NR2F2) dependent reporter activity in HEK293 cells at 20 uM; assay type: cell-based; in short: as §2
[26] = molecular target: Retinoic acid receptor gamma (Homo sapiens) (UniProt P13631); assay: Effect on RARG(NR1B3) dependent reporter activity in HEK293 cells at 20 uM; assay type: cell-based; in short: as §3
[27] = molecular target: Nuclear receptor subfamily 0 group B member 1 (Homo sapiens) (UniProt P51843); assay: Effect on DAX1(NR0B1) dependent reporter activity in HEK293 cells at 20 uM; assay type: cell-based; in short: as §3
[28] = Brain concentration after 8 hours at 10mg/kg ip dose (10mg/ml suspension in 10%DMSO/10%Tween80); assay type: ADME, organism-based; details: mouse
In short: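 Mice given a single 10mg/kg i.p. dose as a 10mg/ml suspension in 10/10/80 DMSO/Tween80/water. Brain levels (μM) measured at 2h and 8h post injection, with plasma sampled at 1, 2, 4 and 8h. Mean ± s.e.m., n=3.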

[29] = molecular target: Retinoic acid receptor RXR-beta (Homo sapiens) (UniProt P28702); assay: Effect on RXRB(NR2B2) dependent reporter activity in HEK293 cells at 20 uM; assay type: cell-based; in short: as §3
[30] = molecular target: Nuclear receptor subfamily 1 group D member 1 (Homo sapiens) (UniProt P20393); assay: Recruitment of co-repressor NcoR1 to REV-ERB-alpha; assay type: functional
In short: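 Biochemical corepressor-interaction assay using Luminex bead technology, measuring compound-dependent recruitment of an NCoR CoRNR box peptide to REV-ERBα. Mean ± s.e.m., n=3.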

Chain of Vitamin D3 receptor (Homo sapiens) (P11473 whole entry): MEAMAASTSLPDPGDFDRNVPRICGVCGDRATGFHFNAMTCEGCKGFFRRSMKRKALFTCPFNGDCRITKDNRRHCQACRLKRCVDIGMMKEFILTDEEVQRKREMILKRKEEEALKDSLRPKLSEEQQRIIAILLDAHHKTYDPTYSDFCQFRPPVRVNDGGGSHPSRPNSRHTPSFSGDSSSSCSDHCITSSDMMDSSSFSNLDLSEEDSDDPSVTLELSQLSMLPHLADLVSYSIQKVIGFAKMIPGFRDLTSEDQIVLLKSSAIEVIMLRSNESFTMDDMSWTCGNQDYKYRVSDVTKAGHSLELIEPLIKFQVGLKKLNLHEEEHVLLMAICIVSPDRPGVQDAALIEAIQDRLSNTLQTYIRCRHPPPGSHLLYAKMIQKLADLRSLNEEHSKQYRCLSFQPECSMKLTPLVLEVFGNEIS
Chain of COUP transcription factor 2 (Homo sapiens) (P24468 whole entry): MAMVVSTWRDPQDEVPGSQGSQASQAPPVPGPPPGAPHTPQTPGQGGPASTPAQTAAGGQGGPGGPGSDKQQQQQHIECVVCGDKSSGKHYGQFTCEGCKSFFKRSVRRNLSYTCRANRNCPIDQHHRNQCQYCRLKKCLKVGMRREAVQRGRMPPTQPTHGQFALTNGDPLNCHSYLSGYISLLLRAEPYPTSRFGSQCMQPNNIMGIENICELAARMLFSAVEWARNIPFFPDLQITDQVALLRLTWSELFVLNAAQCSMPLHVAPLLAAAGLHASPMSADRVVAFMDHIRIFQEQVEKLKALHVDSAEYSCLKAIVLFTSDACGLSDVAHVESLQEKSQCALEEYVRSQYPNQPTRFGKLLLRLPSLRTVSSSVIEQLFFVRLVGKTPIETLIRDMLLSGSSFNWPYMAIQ
Chain of Steroid hormone receptor ERR2 (Homo sapiens) (O95718 whole entry): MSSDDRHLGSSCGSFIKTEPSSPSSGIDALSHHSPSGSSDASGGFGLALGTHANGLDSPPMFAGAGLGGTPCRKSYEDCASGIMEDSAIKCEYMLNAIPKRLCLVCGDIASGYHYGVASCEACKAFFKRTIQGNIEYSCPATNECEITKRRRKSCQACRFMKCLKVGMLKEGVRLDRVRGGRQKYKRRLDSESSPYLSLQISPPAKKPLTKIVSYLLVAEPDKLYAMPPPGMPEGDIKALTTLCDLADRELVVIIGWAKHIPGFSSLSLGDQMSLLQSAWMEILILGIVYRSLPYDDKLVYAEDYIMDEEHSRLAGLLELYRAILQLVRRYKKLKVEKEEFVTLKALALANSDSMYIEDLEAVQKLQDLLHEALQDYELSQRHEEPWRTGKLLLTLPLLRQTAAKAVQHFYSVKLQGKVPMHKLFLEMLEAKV
Chain of Retinoic acid receptor RXR-beta (Homo sapiens) (P28702 whole entry): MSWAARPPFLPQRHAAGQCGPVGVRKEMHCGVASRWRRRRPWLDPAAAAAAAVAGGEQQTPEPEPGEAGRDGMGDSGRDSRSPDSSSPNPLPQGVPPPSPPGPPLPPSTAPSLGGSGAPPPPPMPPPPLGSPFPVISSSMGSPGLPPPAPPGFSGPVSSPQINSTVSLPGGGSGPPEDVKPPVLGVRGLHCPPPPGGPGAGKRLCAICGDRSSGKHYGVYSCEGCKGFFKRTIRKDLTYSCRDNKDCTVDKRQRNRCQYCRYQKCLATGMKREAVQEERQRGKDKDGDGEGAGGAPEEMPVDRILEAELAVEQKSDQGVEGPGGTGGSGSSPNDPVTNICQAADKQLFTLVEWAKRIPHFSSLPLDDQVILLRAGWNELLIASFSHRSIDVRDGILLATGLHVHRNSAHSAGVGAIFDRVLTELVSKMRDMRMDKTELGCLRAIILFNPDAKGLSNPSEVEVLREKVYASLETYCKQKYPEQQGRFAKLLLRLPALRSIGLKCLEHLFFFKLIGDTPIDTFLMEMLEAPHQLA
Chain of Peroxisome proliferator-activated receptor delta (Homo sapiens) (Q03181 whole entry): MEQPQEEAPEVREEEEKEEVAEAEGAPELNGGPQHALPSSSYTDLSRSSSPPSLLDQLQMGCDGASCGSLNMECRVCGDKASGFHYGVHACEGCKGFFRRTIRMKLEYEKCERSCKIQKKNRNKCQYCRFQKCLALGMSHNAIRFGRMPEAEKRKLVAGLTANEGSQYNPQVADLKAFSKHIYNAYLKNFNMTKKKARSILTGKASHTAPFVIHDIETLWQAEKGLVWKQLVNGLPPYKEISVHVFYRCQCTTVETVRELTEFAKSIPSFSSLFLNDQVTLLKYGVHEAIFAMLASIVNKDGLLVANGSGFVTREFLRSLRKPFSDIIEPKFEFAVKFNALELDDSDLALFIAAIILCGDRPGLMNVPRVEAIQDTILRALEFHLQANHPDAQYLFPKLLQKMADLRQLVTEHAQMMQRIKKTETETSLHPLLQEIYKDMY
Chain of COUP transcription factor 1 (Homo sapiens) (P10589 whole entry): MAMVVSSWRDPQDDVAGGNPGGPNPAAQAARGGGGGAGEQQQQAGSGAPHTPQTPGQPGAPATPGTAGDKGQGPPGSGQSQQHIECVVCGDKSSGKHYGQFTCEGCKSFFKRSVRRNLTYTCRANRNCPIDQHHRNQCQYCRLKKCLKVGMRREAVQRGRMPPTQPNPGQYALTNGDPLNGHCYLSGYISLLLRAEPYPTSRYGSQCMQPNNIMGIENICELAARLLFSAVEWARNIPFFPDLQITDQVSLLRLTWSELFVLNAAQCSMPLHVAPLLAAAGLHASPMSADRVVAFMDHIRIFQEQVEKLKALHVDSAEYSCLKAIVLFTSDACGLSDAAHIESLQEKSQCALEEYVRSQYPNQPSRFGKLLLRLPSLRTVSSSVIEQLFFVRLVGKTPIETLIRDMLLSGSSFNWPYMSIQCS
Chain of Peroxisome proliferator-activated receptor alpha (Homo sapiens) (Q07869 whole entry): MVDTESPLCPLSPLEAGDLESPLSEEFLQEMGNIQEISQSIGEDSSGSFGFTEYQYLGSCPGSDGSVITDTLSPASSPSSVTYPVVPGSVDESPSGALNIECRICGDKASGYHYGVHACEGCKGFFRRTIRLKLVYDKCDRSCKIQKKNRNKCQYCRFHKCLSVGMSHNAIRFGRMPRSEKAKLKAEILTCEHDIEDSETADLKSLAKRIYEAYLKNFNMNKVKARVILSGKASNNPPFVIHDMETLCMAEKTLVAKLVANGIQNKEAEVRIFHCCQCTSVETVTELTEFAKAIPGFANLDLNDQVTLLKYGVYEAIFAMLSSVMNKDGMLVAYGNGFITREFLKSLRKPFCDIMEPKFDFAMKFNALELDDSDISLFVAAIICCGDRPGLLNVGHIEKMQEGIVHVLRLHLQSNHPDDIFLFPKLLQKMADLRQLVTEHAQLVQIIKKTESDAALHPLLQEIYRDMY
Chain of Nuclear receptor subfamily 2 group C member 2 (Homo sapiens) (P49116 whole entry): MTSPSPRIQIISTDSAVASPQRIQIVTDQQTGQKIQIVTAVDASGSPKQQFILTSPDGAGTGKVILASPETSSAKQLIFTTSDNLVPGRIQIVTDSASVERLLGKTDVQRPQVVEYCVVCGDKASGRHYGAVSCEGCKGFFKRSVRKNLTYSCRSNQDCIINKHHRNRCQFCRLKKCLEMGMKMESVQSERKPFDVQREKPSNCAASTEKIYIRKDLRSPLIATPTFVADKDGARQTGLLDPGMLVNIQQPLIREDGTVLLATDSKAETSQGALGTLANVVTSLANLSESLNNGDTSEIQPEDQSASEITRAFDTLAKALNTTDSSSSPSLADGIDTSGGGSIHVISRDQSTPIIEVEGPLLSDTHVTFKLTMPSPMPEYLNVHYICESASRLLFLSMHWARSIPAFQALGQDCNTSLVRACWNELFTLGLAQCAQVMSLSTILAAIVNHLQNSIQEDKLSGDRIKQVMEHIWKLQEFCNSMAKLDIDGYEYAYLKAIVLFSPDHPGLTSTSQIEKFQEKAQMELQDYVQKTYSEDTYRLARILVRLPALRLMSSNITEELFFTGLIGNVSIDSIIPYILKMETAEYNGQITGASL
Chain of Nuclear receptor ROR-gamma (Homo sapiens) (P51449 whole entry): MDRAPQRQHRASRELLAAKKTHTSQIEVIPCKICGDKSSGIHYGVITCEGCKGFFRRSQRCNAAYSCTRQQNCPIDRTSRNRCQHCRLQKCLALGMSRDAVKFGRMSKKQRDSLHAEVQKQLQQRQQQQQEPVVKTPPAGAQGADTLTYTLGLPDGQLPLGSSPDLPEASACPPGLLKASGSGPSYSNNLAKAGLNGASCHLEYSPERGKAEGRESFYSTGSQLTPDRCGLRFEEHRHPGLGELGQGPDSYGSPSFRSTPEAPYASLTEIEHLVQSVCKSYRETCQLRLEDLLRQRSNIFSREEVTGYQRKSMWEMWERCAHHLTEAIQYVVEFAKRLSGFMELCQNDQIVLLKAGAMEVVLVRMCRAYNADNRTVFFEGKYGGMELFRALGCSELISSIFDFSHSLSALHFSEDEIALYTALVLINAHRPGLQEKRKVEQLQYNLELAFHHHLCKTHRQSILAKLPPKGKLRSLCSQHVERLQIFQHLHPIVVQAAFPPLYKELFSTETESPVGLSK
Chain of Nuclear receptor subfamily 2 group F member 6 (Homo sapiens) (P10588 whole entry, the tested form may be a part): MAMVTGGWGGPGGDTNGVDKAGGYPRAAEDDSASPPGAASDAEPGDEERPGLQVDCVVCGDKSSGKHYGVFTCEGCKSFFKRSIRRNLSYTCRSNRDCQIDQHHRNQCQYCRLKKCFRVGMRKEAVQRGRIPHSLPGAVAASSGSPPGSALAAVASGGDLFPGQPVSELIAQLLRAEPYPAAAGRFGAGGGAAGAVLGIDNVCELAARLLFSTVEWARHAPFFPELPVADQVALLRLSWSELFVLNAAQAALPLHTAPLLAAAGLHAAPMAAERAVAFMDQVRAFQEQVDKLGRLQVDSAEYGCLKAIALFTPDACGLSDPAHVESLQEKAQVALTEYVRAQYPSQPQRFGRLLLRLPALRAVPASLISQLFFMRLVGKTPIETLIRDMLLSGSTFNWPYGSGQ

Compound	concentration at 8 h [1] [nM]	inhibition [2]	inhibition [3]	inhibition [4]	concentration at 2 h [5] [nM]	inhibition [6]	inhibition [7]	concentration at 8 h [8] [nM]	inhibition [9]	inhibition [10]	inhibition [11]	inhibition [12]	Reduced_Cyp7a1_gene_exp [13]	inhibition [14]	inhibition [15]	inhibition [16]	Inhibition [17]	inhibition [18]	inhibition [19]	inhibition [20]	also measured
CCOC(=O)N1CCC(CN(Cc2ccc(Cl)cc2)Cc2ccc([N+](=O)[O-])s2)C1 (stereo not given) [SR9009]	130	inactive	inactive	inactive	22900	inactive	inactive	1500	inactive	inactive	inactive	inactive	Active	inactive	inactive	inactive	Not Active	inactive	inactive	inactive	concentration at 1 h [21]: 1400 nM; inhibition [22]: inactive; inhibition [23]: inactive; inhibition [24]: inactive; inhibition [25]: inactive; inhibition [26]: inactive; inhibition [27]: inactive; concentration at 8 h ([28]; brain, read-out: Conc_brain): 110 nM; inhibition [29]: inactive; NcoR1_recruitment [30]: Dose-dependent effect
CCCCCNC(=O)N1CCC(CN(Cc2ccc(Cl)cc2)Cc2ccc([N+](=O)[O-])s2)C1 (stereo not given) [SR9011]	10	inactive	inactive	inactive	15300	inactive	inactive	740	inactive	inactive	inactive	inactive	Active	inactive	inactive	inactive	Not Active	inactive	inactive	inactive	concentration at 1 h [21]: 1550 nM; inhibition [22]: inactive; inhibition [23]: inactive; inhibition [24]: inactive; inhibition [25]: inactive; inhibition [26]: inactive; inhibition [27]: inactive; Conc_brain ([28]; in vivo, 8 h): Not Detected; inhibition [29]: inactive; NcoR1_recruitment [30]: Dose-dependent effect
